Assay results: ChEMBL document CHEMBL4689842, “EUbOPEN Chemogenomics Library wave 1” (2021)

Legend:
Format in all cases: toxicity, cell-based
[1] = test system: U2OS; test: Incucyte cell viability with U2OS; conditions: human, 10 µM, compound concentration 10 uM; further: filed as whole numbers so only -1 and 0 and 1 occur
[2] = test system: Fibroblast; test: Incucyte cell viability with human fibroblast; conditions: 10 µM, compound concentration 10 uM; further: filed as whole numbers so only -1 and 0 and 1 occur
[3] = test system: U2OS; test: Multiplex assay against U2OS; conditions: human
How it was run: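 Live cells were stained at seeding with Hoechst33342, BioTracker Green Microtubule Cytoskeleton Dye, MitoTracker Red and Annexin V Alexa Fluor 680, then imaged on a CQ1 microscope at 37°C and 5% CO2 after compound addition. CellPathfinder machine-learning gating split cells into Hoechst high-intensity objects or normal cells. Normal cells were split into healthy, pyknosed or fragmented nuclei, and pyknosed cells into mitotic or apoptotic. Tubulin, mitochondrial-mass and membrane-permeability phenotypes are per cents of healthy-nucleus cells.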

[4] = test system: HEK-293T; test: Incucyte cell viability with HEK293T; conditions: human, 10 µM, compound concentration 10 uM; further: filed as whole numbers so only -1 and 0 and 1 occur
[5] = 0 h, replicate number 2, timepoint 0 hours
[6] = 6 h, replicate number 1, timepoint 6 hours
[7] = 12 h, replicate number 1, timepoint 12 hours
[8] = 18 h, replicate number 1, timepoint 18 hours
[9] = 18 h, replicate number 2, timepoint 18 hours
[10] = 24 h, replicate number 1, timepoint 24 hours
[11] = 12 h, 1 µM, compound concentration 1 uM, replicate 1
[12] = 12 h, 1 µM, compound concentration 1 uM, replicate 2
[13] = 12 h, 10 µM, compound concentration 10 uM, replicate 1
[14] = 12 h, 10 µM, compound concentration 10 uM, replicate 2
[15] = 24 h, 1 µM, compound concentration 1 uM, replicate 1
[16] = 24 h, 1 µM, compound concentration 1 uM, replicate 2
[17] = 24 h, 10 µM, compound concentration 10 uM, replicate 1
[18] = 24 h, 10 µM, compound concentration 10 uM, replicate 2

Compound: CC[C@@H]1C(=O)N(C)c2cnc(Nc3ccc(C(=O)NC4CCN(C)CC4)cc3OC)nc2N1C1CCCC1 [BI-2536]
- Growth Rate [1, 5]: 0
- Growth Rate [1, 6]: 0
- Growth Rate [1, 7]: 0
- Growth Rate [1, 8]: 0
- Growth Rate [1, 9]: 1
- Growth Rate [1, 10]: 0
- Growth Rate ([1]; 24 h, replicate number 2, timepoint 24 hours): 1
- Growth Rate ([2]; 0 h, replicate number 1, timepoint 0 hours): 0
- Growth Rate [2, 7]: 1
- Growth Rate [2, 8]: 0
- Growth Rate [2, 9]: 1
- Growth Rate [2, 10]: 0
- Population Apoptotic (%) [3, 11]: 100%
- Population Fragmented Nuclei (%) [3, 11]: 16%
- Population Healthy Nuclei (%) [3, 11]: 80%
- Population Hoechst High Intensity Objects (%) [3, 11]: 1%
- Population Membrane Permeable-Phenotype (%) [3, 11]: 40%
- Population Mitochondria Different-Phenotype (%) [3, 11]: 16%
- Population Mitotic Cells (%) [3, 11]: 0%
- Population Normal (%) [3, 11]: 98%
- Population Pyknosed Nuclei (%) [3, 11]: 3%
- Population Tubulin-Different-Phenotype (%) [3, 11]: 35%
- Total Cell Count [3, 11]: 142
- Population Apoptotic (%) [3, 12]: 70%
- Population Fragmented Nuclei (%) [3, 12]: 10%
- Population Healthy Nuclei (%) [3, 12]: 79%
- Population Hoechst High Intensity Objects (%) [3, 12]: 8%
- Population Membrane Permeable-Phenotype (%) [3, 12]: 33%
- Population Mitochondria Different-Phenotype (%) [3, 12]: 24%
- Population Mitotic Cells (%) [3, 12]: 30%
- Population Normal (%) [3, 12]: 91%
- Population Pyknosed Nuclei (%) [3, 12]: 10%
- Population Tubulin-Different-Phenotype (%) [3, 12]: 34%
- Total Cell Count [3, 12]: 107
- Population Apoptotic (%) [3, 13]: 76%
- Population Fragmented Nuclei (%) [3, 13]: 15%
- Population Healthy Nuclei (%) [3, 13]: 76%
- Population Hoechst High Intensity Objects (%) [3, 13]: 2%
- Population Membrane Permeable-Phenotype (%) [3, 13]: 41%
- Population Mitochondria Different-Phenotype (%) [3, 13]: 72%
- Population Mitotic Cells (%) [3, 13]: 23%
- Population Normal (%) [3, 13]: 97%
- Population Pyknosed Nuclei (%) [3, 13]: 8%
- Population Tubulin-Different-Phenotype (%) [3, 13]: 99%
- Total Cell Count [3, 13]: 160
- Population Apoptotic (%) [3, 14]: 81%
- Population Fragmented Nuclei (%) [3, 14]: 23%
- Population Healthy Nuclei (%) [3, 14]: 67%
- Population Hoechst High Intensity Objects (%) [3, 14]: 8%
- Population Membrane Permeable-Phenotype (%) [3, 14]: 51%
- Population Mitochondria Different-Phenotype (%) [3, 14]: 94%
- Population Mitotic Cells (%) [3, 14]: 18%
- Population Normal (%) [3, 14]: 91%
- Population Pyknosed Nuclei (%) [3, 14]: 9%
- Population Tubulin-Different-Phenotype (%) [3, 14]: 100%
- Total Cell Count [3, 14]: 123
- Population Apoptotic (%) [3, 15]: 46%
- Population Fragmented Nuclei (%) [3, 15]: 17%
- Population Healthy Nuclei (%) [3, 15]: 73%
- Population Hoechst High Intensity Objects (%) [3, 15]: 2%
- Population Membrane Permeable-Phenotype (%) [3, 15]: 20%
- Population Mitochondria Different-Phenotype (%) [3, 15]: 29%
- Population Mitotic Cells (%) [3, 15]: 53%
- Population Normal (%) [3, 15]: 97%
- Population Pyknosed Nuclei (%) [3, 15]: 9%
- Population Tubulin-Different-Phenotype (%) [3, 15]: 17%
- Total Cell Count [3, 15]: 145
- Population Apoptotic (%) [3, 16]: 55%
- Population Fragmented Nuclei (%) [3, 16]: 21%
- Population Healthy Nuclei (%) [3, 16]: 69%
- Population Hoechst High Intensity Objects (%) [3, 16]: 12%
- Population Membrane Permeable-Phenotype (%) [3, 16]: 15%
- Population Mitochondria Different-Phenotype (%) [3, 16]: 35%
- Population Mitotic Cells (%) [3, 16]: 44%
- Population Normal (%) [3, 16]: 87%
- Population Pyknosed Nuclei (%) [3, 16]: 8%
- Population Tubulin-Different-Phenotype (%) [3, 16]: 10%
- Total Cell Count [3, 16]: 115
- Population Apoptotic (%) [3, 17]: 93%
- Population Fragmented Nuclei (%) [3, 17]: 18%
- Population Healthy Nuclei (%) [3, 17]: 72%
- Population Hoechst High Intensity Objects (%) [3, 17]: 5%
- Population Membrane Permeable-Phenotype (%) [3, 17]: 61%
- Population Mitochondria Different-Phenotype (%) [3, 17]: 99%
- Population Mitotic Cells (%) [3, 17]: 6%
- Population Normal (%) [3, 17]: 94%
- Population Pyknosed Nuclei (%) [3, 17]: 9%
- Population Tubulin-Different-Phenotype (%) [3, 17]: 99%
- Total Cell Count [3, 17]: 180
- Population Apoptotic (%) [3, 18]: 88%
- Population Fragmented Nuclei (%) [3, 18]: 22%
- Population Healthy Nuclei (%) [3, 18]: 70%
- Population Hoechst High Intensity Objects (%) [3, 18]: 10%
- Population Membrane Permeable-Phenotype (%) [3, 18]: 84%
- Population Mitochondria Different-Phenotype (%) [3, 18]: 100%
- Population Mitotic Cells (%) [3, 18]: 11%
- Population Normal (%) [3, 18]: 89%
- Population Pyknosed Nuclei (%) [3, 18]: 7%
- Population Tubulin-Different-Phenotype (%) [3, 18]: 100%
- Total Cell Count [3, 18]: 135
- Growth Rate [4, 5]: 1
- Growth Rate [4, 6]: 0
- Growth Rate [4, 7]: 0
- Growth Rate [4, 8]: 0
- Growth Rate [4, 10]: 0
